Assay outcomes: PubChem BioAssay, Sanford-Burnham Center for Chemical Genomics
A selection: hits, their analogues and other compounds. The true share with any hit is near 0.72%.
hIAP act: human IAP activators, primary screen, biochemical, luminescence, uHTS; Intestinal-type alkaline phosphatase (Homo sapiens), P09923; purified human IAP, CDP-Star luminescence, 30 min; stronger effect = higher value; 1 = vehicle-only enzyme, 0 = enzyme-free background; activation factor at 10 µM; 330,000 tested, 0.16% active; AID 2524, 2010;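 active means activation factor of the enzyme at least 2-fold when tested at 20 µM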
Target sequence (P09923 whole entry, looked up): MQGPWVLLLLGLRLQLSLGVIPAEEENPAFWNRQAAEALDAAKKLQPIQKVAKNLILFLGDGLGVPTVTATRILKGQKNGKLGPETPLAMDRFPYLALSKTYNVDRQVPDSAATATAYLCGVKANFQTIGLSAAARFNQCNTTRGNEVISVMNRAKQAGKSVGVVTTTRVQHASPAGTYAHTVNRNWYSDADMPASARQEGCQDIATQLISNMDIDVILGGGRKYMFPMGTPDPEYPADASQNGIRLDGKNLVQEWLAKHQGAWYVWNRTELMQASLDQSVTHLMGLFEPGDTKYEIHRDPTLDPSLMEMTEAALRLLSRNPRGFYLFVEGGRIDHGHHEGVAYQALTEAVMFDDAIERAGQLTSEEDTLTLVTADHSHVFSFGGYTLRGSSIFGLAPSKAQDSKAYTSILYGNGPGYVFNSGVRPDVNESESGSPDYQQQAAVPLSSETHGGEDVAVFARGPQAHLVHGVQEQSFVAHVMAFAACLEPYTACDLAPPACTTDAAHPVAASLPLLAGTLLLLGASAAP
hIAP inh: human IAP inhibitors, primary screen, biochemical, luminescence, uHTS. Intestinal-type alkaline phosphatase (Homo sapiens), P09923. purified IAP, CDP-Star luminescence, 30 min. inhibition, % at 10 µM. 330,000 tested, 0.12% active;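 active means inhibition reaching a set limit with compound at 10 µM in the primary screen, cut at about 35% in these data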;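 further: plate controls were DMSO wells with enzyme for no effect and no-enzyme buffer wells for full effect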
bIAP act: bovine intestinal alkaline phosphatase activators, primary screen, biochemical, bovine IAP, CDP-star luminescence; purified bovine IAP, 30 min; stronger effect = higher value; fold of DMSO-control signal, blank-subtracted; activation factor at 20 µM; AID 1016, 2008; 200,000 tested, 0.17% active;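 active means activation factor of 2 or more at 20 µM, a signal rise over negative controls twice the positive control's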
bIAP inh: bovine intestinal alkaline phosphatase inhibitors, primary screen, selectivity assay for TNAP inhibitor project, biochemical, bovine IAP, CDP-star luminescence. alkaline phosphatase, intestinal [Bos taurus]. purified bovine IAP, 30 min. inhibition, % at 20 µM. 190,000 tested, under 10 active;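 active means over 50% inhibition of intestinal alkaline phosphatase at 20 µM in the single-dose screen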
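Assay system – bovine IAP enzyme · Quantity – bovine IAP at 1/65,000,000 final dilution · Detection – CDP-star luminescence signal · Times – 30 min reaction at room temperature · Also added – CDP-star substrate at 30 µM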
mIAP block: inhibitors of mouse IAP, primary screen, biochemical, luminescence, uHTS; intestinal alkaline phosphatase [Mus musculus]; purified mouse IAP, CDP-Star luminescence, 30 min; inhibition, % at 10 µM; 330,000 tested, 0.2% active; AID 2806, 2010;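 active means inhibition of at least 40% at 10 µM in the primary screen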;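 further: plate controls were DMSO with enzyme for no effect and no enzyme wells for full effect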
mIAP activ: activators of mouse IAP, primary screen, biochemical, luminescence, uHTS. muIAP, CDP-Star luminescence, 30 min; stronger effect = higher value; 1 = vehicle-only enzyme signal, 0 = enzyme-free wells. activation factor at 10 µM. 330,000 tested, 0.24% active. AID 2805, 2010;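 active means activation factor of at least 2 at 20 µM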
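Assay system: mouse IAP enzyme; reagent: chemiluminescent substrate CDP-Star; dosing: test compounds delivered from DMSO solution; schedule: 30 min at room temperature; measured by: luminescence from enzymatic CDP-Star hydrolysis; controls: DMSO-only wells and no-enzyme negative control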
An asterisk follows results filed as active; i = inactive; · = no result shown.

SMILES	hIAP act	hIAP inh	bIAP act	bIAP inh	mIAP block	mIAP activ
CCCCNC(=O)CSc1nc2cc3c(cc2c(=O)n1CCC(=O)NCCc1ccc(OC)c(OC)c1)OCO3	1.34	-34.4	2*	-101.0	-54.5	1.54
O=C(Nc1ccncc1)c1ccc(Cl)c(S(=O)(=O)N2CCCC2)c1	1.04	-4.1	·	·	-4.3	1.04
O=C(COC(=O)CCNS(=O)(=O)c1ccccc1)NNC(=O)c1ccccc1	1.07	-7.4	·	·	4.9	0.951
COc1ccc(OC)c(NC(=O)NNS(=O)(=O)c2ccc(C)cc2C)c1	0.703	29.7	·	·	-6.1	1.06
O=C(N/N=C/c1cc(Br)cc(Br)c1O)c1cccc(S(=O)(=O)N2CCOCC2)c1	1.47	-47.3	·	·	41.3*	0.587
Cc1cc(-c2nn(-c3ccccc3F)cc2CNCCc2cnc[nH]2)c(C)s1	1.53	-52.9	3*	-198.2	-8.8	1.09
COc1ccc(C=NNc2ccc([N+](=O)[O-])cc2S(=O)(=O)Nc2ccccc2C(=O)O)cc1OC	0.907	9.3	·	·	41.5*	0.585
CCCC(=O)OCCNc1cc(SCc2ccco2)c2nonc2c1[N+](=O)[O-]	0.928	7.2	0.7	30.5	48.9*	0.511
CC(=O)Nc1ccc(S(=O)(=O)NCC(=O)NNC(=O)COc2c(C)cccc2C)cc1	1.83	-83.4	·	·	40.6*	0.594
COc1ccc(OC)c(NC(=O)C2CCN(Cc3cnn(-c4ccccc4)c3-n3cccc3)CC2)c1	0.973	2.7	1.1	-14.2	-9.8	1.1
CN(Cc1ncc[nH]1)Cc1cn(-c2ccccc2)nc1-c1ccc2c(c1)OCO2	1.14	-13.7	·	·	-13.0	1.13
COc1cc(/C=C(\C#N)C(=O)Nc2cccc3ncccc23)ccc1O	0.575	42.5*	1.1	-7.8	5.9	0.941
O=C(CCCN1C(=O)/C(=C\c2ccco2)SC1=S)Nc1ccc2ccccc2c1	0.989	1.1	0.9	9.2	41.2*	0.588
COc1cc(/C=C2/C(=O)NN(c3cccc(F)c3)C2=O)ccc1OC(=O)c1ccco1	0.836	16.4	2.1*	-108.9	10.8	0.892
O=C(NCc1ccc2c(c1)OCO2)C1CCN(Cc2cnn(-c3ccccc3)c2-n2cccc2)CC1	1.35	-35.3	2.1*	-114.3	-20.9	1.21
CC(=O)N1c2ccc(S(=O)(=O)N3CCC(C(=O)Nc4cccc(C(F)(F)F)c4)CC3)cc2CC1C (configuration not stated)	0.779	22.1	·	·	-137.3	2.37*
O=C(NC1CCN(C(=O)Nc2cccc(Cl)c2)CC1)C1CCCCC1	1.17	-16.8	·	·	-8.6	1.09
CC(=O)NS(=O)(=O)c1ccc(NC(=O)COc2ccc(C(=O)c3ccccc3)cc2)cc1	0.961	3.9	1	2.7	-8.6	1.09
COc1cc(/C=C2\C(=N)N3N=C(S(C)(=O)=O)SC3=NC2=O)ccc1OS(=O)(=O)c1ccc(C)cc1	1.11	-10.8	·	·	15.2	0.848
Cc1ccc(NC(=S)NC2CC3CCCC(C2)N3Cc2ccco2)cc1 (configuration not stated)	1.07	-7.1	1.1	-11.2	-53.0	1.53
CSc1cccc(NC(=O)Cn2cnc(S(=O)(=O)N3CCCC3)c2)c1	1.12	-12.5	·	·	-2.4	1.02
CC(C)CCCCCCNC(=S)Nc1ccc(S(=O)(=O)N2CCOCC2)cc1	0.94	6.0	0.9	5.5	-124.7	2.25*
COc1cc(NC(=O)C(Cc2ccccc2)n2cccc2)cc(OC)c1 (configuration not stated)	1.19	-19.4	·	·	-109.3	2.09*
CCC(C)NC(=O)C1CCN(C(=O)N(C)C)CC1 (configuration not stated)	0.998	0.2	0.9	12.3	9.6	0.904
Cc1cc(C)nc(SCC(CSc2nc(C)cc(C)n2)C(=O)O)n1	1.11	-10.7	0.9	14.8	-4.8	1.05
SMILES	hIAP act	hIAP inh	bIAP act	bIAP inh	mIAP block	mIAP activ
C[C@@H](C(=O)Nc1ccc2ccccc2c1)[C@@H]1C[C@@]1(C)[C@@H](NC(=O)OCc1ccccc1)c1ccccc1	1.03	-2.8	·	·	-104.0	2.04*
Cc1ccccc1CN1CCC(CNC(=O)Nc2ccc(F)cc2F)CC1	1.16	-15.5	·	·	-37.9	1.38
O=C(COc1ccc2c(c1)oc(=O)c1ccccc12)NC(Cc1ccc(Cl)cc1)C(=O)O (configuration not stated)	1.03	-2.7	·	·	-3.9	1.04
O=C(COc1ccc2c(-c3ccccc3)cc(=O)oc2c1)Nc1ccc(CCO)cc1	1.32	-32.0	·	·	-6.5	1.06
COc1ccc(NS(=O)(=O)c2cccc(C(=O)NNC(=O)c3cccc(NC(C)=O)c3)c2)cc1	1.08	-7.8	·	·	1.0	0.99
C#CCOCCOCCOCCNc1nc(N2CCN(C(=O)[C@H](Cc3cc4ccccc4[nH]3)n3cc([C@@H](N)C(C)CC)nn3)CC2)nc(N2CCN(C(=O)[C@H](Cc3cc4ccccc4[nH]3)n3cc([C@@H](N)Cc4ccc(O)cc4)nn3)CC2)n1 (some centres not stated)	1.11	-10.7	2.2*	-115.9	-108.2	2.08*
COc1ccc(NC(=O)NC23CC4(C)CC(C)(CC(C)(C4)C2)C3)cc1OC	0.869	13.1	0.9	8.5	-293.5	3.94*
Cc1cccc(NC(=S)NCCC(c2ccccc2)c2ccccc2)c1	1.01	-0.9	0.9	9.6	i	7.57*
CCOC(=O)c1c(N)sc(=S)c2c1CCC2	0.962	3.8	0.9	5.6	41.1*	0.589
COc1cc(C)c2c(c1C=O)Oc1c(c(C)c(O)c3c1C(O)OC3=O)OC2=O (configuration not stated)	1.62	-62.2	0.9	6.3	53.7*	0.463
O=C(Nc1cc(-c2ccccc2)[nH]n1)c1ccccc1F	1.16	-16.1	·	·	-7.1	1.07
O=C(NCCc1ccccc1)c1n[nH]c2ccccc12	0.807	19.3	2*	-96.0	-2.4	1.02
C1CCN(C2CCN(c3nc4nonc4nc3N3CCSCC3)CC2)C1	0.871	12.9	1.1	-12.5	7.2	0.928
O=C(Nc1cccc(Cl)c1)NC1CCN(C2CCCCC2)C1 (configuration not stated)	1.08	-8.4	·	·	-131.6	2.32*
O=C(Nc1ccc(F)cc1F)Nc1ccc(F)cc1F	1.16	-16.2	1	-1.7	-8.7	1.09
NS(=O)(=O)c1ccc2c(c1)C1C=CCC1C(C1CC=CCC1)N2 (configuration not stated)	1.03	-3.1	0.8	21.4	56.4*	0.436
CCc1ccc(NC(=O)Nc2cccc(OC)c2)cc1	1.02	-1.6	0.9	5.9	-151.3	2.51*
CC(=O)N/N=C/c1cc(C(C)(C)C)cc(/C=N/NC(C)=O)c1O	·	·	1.6	-60.4	·	·
